Key:
[1] = biological target: T1, 5-hydroxytryptamine receptor 2C (Homo sapiens, UniProt P28335); assay: Agonist activity at human 5HT2C receptor expressed in HEK293 cells assessed as intracellular IP3 accumulation; format: functional, cell-based
T1 sequence (P28335 whole entry): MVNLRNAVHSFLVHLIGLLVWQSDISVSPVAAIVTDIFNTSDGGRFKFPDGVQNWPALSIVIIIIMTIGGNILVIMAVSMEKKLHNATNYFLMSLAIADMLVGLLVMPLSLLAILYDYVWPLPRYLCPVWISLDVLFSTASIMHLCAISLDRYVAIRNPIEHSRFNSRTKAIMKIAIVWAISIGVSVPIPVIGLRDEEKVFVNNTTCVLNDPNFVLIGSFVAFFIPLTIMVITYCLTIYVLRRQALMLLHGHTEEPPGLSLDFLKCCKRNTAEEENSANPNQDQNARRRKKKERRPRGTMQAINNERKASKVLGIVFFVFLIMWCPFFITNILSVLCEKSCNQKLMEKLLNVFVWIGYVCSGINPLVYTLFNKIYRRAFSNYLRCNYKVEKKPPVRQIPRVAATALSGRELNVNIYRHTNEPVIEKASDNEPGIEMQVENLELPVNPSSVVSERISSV
Method in brief: (§1)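 Functional agonist assay read out as [3H]phosphoinositol turnover; potency expressed as pEC50.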

[2] = biological target: 5-hydroxytryptamine receptor 2B (Homo sapiens, UniProt P41595); assay: Agonist activity at human 5HT2B receptor expressed in HEK293 cells assessed as intracellular IP3 accumulation; format: functional, cell-based; method in brief: as §1
[3] = biological target: Serotonin 2 receptors; 5-HT2a & 5-HT2c (Homo sapiens) (UniProt P28223+P28335); assay: Selectivity ratio of pEC50 for human 5HT2A to pEC50 for human 5HT2C
[4] = species: Homo sapiens; assay: Selectivity ratio of pEC50 for human 5HT2B to pEC50 for human 5HT2C
[5] = biological target: 5-hydroxytryptamine receptor 2A (Homo sapiens, UniProt P28223); assay: Agonist activity at human 5HT2A receptor expressed in HEK293 cells assessed as intracellular IP3 accumulation; format: functional, cell-based; method in brief: as §1
[6] = system: Rattus norvegicus; assay: Reduction of food intake in Sprague-Dawley rat at 12.5 umol/kg, po after 2 hrs relative to control; format: functional
Method in brief: (§2)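 Male Sprague-Dawley rats, caged singly, kept 2 weeks on a reverse light cycle, freely fed, eight per group. Oral gavage of vehicle or compound 1 h before the dark cycle. Food intake measured 2 h postdose and compared with vehicle control.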

[7] = system: Rattus norvegicus; assay: Reduction of food intake in Sprague-Dawley rat at 25 umol/kg, po after 2 hrs relative to control; format: functional; method in brief: as §2
[8] = system: Rattus norvegicus; assay: Reduction of food intake in Sprague-Dawley rat at 50 umol/kg, po after 2 hrs relative to control; format: functional; method in brief: as §2
[9] = system: Rattus norvegicus; assay: Reduction of food intake in Sprague-Dawley rat at 100 umol/kg, po after 2 hrs relative to control; format: functional; method in brief: as §2

Chain of 5-hydroxytryptamine receptor 2B (P41595 whole entry): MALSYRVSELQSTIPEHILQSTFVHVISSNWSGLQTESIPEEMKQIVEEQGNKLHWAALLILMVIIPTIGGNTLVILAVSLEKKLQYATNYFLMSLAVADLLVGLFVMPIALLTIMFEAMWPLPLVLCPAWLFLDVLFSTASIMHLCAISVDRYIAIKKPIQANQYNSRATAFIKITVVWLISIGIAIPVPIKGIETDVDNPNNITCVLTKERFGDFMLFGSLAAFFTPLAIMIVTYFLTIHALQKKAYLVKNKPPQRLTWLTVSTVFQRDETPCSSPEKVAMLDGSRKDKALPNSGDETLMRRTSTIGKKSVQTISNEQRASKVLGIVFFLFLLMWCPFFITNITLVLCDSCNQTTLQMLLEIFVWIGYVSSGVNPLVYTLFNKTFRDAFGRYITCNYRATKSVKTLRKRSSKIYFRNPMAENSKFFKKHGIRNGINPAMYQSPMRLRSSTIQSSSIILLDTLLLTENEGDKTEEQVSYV
Chain of 5-hydroxytryptamine receptor 2A (P28223 whole entry): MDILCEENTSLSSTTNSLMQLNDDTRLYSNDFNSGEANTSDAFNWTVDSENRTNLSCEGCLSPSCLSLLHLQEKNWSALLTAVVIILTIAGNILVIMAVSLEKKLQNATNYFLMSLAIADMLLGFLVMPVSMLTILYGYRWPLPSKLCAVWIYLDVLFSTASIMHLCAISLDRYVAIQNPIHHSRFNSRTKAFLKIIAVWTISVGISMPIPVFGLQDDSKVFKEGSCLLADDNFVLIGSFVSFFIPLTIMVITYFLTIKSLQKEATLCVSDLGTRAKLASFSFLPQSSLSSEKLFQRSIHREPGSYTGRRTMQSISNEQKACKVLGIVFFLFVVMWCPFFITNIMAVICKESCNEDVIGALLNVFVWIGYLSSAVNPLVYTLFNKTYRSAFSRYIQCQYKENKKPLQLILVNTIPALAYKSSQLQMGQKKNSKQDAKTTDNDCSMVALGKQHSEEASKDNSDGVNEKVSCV
Chain of Serotonin 2 receptors; 5-HT2a & 5-HT2c (Homo sapiens) (P28223 whole entry, looked up, one chain of several): as the sequence (P28223 whole entry) above

SMILES | EC50 [1] | EC50 [2] | Selectivity ratio [3] | Selectivity ratio [4] | EC50 [5] | inhibition in vivo at 12.5 µmol/kg [6] | inhibition in vivo at 25 µmol/kg [7] | inhibition in vivo at 50 µmol/kg [8] | inhibition in vivo at 100 µmol/kg [9]
CC1CNCCc2ccc(C(F)(F)F)cc21 (racemic) | 0.00631 µM | 0.794 µM | 1.2 | 2.1 |  |  |  |  | 
COc1ccc2c(c1)CCNCC2C (racemic) | 1.26 µM | > 10 µM |  |  | > 10 µM |  |  |  | 
COc1ccc2c(c1)C(C)CNCC2 (racemic) | 0.2 µM | 5.01 µM |  |  | 0.251 µM |  |  |  | 
CC1CNCCc2c(Cl)cccc21 (racemic) | 0.794 µM | > 10 µM |  |  | > 10 µM |  |  |  | 
C[C@@H]1CNCCc2ccc(C(F)(F)F)cc21 | 0.01 µM | 0.794 µM | 1 | 1.9 | 0.1 µM | 16% | 18% | 45% | 
CC1CNCCc2ccc(Cl)c(F)c21 (racemic) | 0.02 µM | 2.51 µM | 1.6 | 2.1 | 0.794 µM |  |  |  | 
CC1CNCCc2ccc(Cl)cc21 (racemic) |  |  |  |  |  |  | 52% | 62% | 81%
C[C@H](N)Cn1ccc2cc(F)c(Cl)cc21 | 0.00398 µM | 0.00158 µM | 1.1 | -0.4 | 0.0501 µM |  |  |  | 
C[C@H]1CNCCc2ccc(Cl)c(Cl)c21 | 0.316 µM | > 10 µM |  |  | 2.51 µM |  |  |  | 
COc1cc2c(cc1Cl)C(C)CNCC2 (racemic) [listing 1 of 2 here] |  |  | 0.9 | 0.9 |  |  |  |  | 
c1ccc2c(c1)CCNCC2 | 3.16 µM | > 10 µM |  |  | > 10 µM |  |  |  | 
CC1CNCCc2cc(Cl)c(Cl)cc21 (racemic) |  | 0.0501 µM | 0.7 | 1.1 | 0.02 µM |  | 33% | 44% | 60%
CC1(C)CNCCc2ccc(Cl)cc21 | 0.2 µM | > 10 µM |  |  | 1.58 µM |  |  |  | 
C[C@@H]1CNCCc2cc(Cl)c(Cl)cc21 | 0.00794 µM | 0.251 µM | 1.1 | 1.5 | 0.1 µM |  | 54% | 58% | 74%
C[C@@H]1CNCCc2ccc(Cl)c(F)c21 | 0.00398 µM | > 10 µM | 2.4 | > 3.4 | 1 µM |  |  |  | 
COc1cc2c(cc1Cl)C(C)CNCC2 (single isomer, unassigned; form 2) [listing 1 of 2 here] | 0.00631 µM | 0.0398 µM |  |  | 0.0316 µM |  | 60% | 66% | 77%
CC1CNCCc2ccccc21 (racemic) | 0.316 µM | 3.98 µM |  |  |  |  |  |  | 
CC[C@@H]1CNCCc2ccc(Cl)cc21 | 0.02 µM | 0.631 µM | 1.2 | 1.5 | 0.316 µM |  |  |  | 

SMILES | EC50 [1] | EC50 [2] | Selectivity ratio [3] | Selectivity ratio [4] | EC50 [5] | inhibition in vivo at 12.5 µmol/kg [6] | inhibition in vivo at 25 µmol/kg [7] | inhibition in vivo at 50 µmol/kg [8] | inhibition in vivo at 100 µmol/kg [9]
CC1CNCCc2ccc(Cl)c(Cl)c21 (racemic) | 0.00794 µM | 1.58 µM | 1.4 | 2.3 | 0.2 µM |  |  |  | 
Clc1ccc2c(c1)CCNCC2 | 0.0126 µM |  | 0.9 | 1.9 | 0.1 µM |  | 63% | 68% | 85%
CC[C@H]1CNCCc2ccc(Cl)cc21 | 0.0398 µM | 0.251 µM | 0.8 | 0.8 | 0.251 µM |  |  |  | 
C[C@H]1CNCCc2cc(Cl)c(Cl)cc21 | 0.00398 µM | 0.0398 µM | 0.4 | 1 | 0.01 µM |  | 16% | 40% | 66%
COc1cc2c(cc1Cl)C(C)CNCC2 (racemic) [listing 2 of 2 here] | 0.00794 µM | 0.0631 µM |  |  | 0.0631 µM |  | 38% | 52% | 71%
COc1cc2c(cc1Cl)C(C)CNCC2 (single isomer, unassigned; form 1) [listing 1 of 2 here] |  |  | 1.4 | 1.7 |  |  |  |  | 
CC1CNCCc2ccc(Br)cc21 (racemic) | 0.01 µM | 2 µM | 1.7 | 2.3 | 0.501 µM |  |  |  | 
CC1CNCCc2cc(Cl)ccc21 (racemic) | 0.0251 µM | 0.501 µM | 0.8 | 1.3 | 0.158 µM |  |  |  | 
COc1cc2c(cc1Cl)CCNCC2C (racemic) | 0.0501 µM | 0.2 µM | 0.3 | 0.6 | 0.1 µM |  |  |  | 
COc1cc2c(cc1Cl)C(C)CNCC2 (single isomer, unassigned; form 2) [listing 2 of 2 here] |  |  | 0.7 | 0.8 |  |  |  |  | 
CC1CNCCc2c(Cl)cc(Cl)cc21 (centres undefined) |  | 0.794 µM | 0.8 | 1.6 | 0.126 µM |  |  |  | 
CC1CNCCc2cccc(Cl)c21 (racemic) | 0.794 µM | > 10 µM |  |  | > 10 µM |  |  |  | 
CC1CNCCc2ccc(F)cc21 (racemic) | 0.398 µM | > 10 µM |  |  |  |  |  |  | 
C[C@@H]1CNCCc2ccc(Cl)c(Cl)c21 | 0.00316 µM | 1.26 µM | 1.6 | 2.6 | 0.126 µM |  | 19% | 41% | 69%
C[C@H](N)Cc1cccc(C(F)(F)F)c1 [NORDEXFENFLURAMINE] | 0.0251 µM | 0.0158 µM | 0.9 | -0.2 | 0.2 µM |  |  |  | 
CC1CNCCc2cc(F)c(Cl)cc21 (racemic) | 0.00631 µM | 0.316 µM | 1 | 1.7 | 0.0631 µM |  | 30% | 41% | 58%
COc1cc2c(cc1Cl)C(C)CNCC2 (single isomer, unassigned; form 1) [listing 2 of 2 here] | 0.00794 µM | 0.398 µM |  |  | 0.2 µM |  | 32% | 36% | 43%

From ChEMBL document CHEMBL1140712 (J Med Chem, 2008)
